In brackets after ≈: the same amount, converted by molar mass. Each block holds one molecule with its values, some of them ahead of it. Activity calls are given as the source filed them.
How the values were obtained:
DNA topoisomerase II [1] = biological target: T1, DNA topoisomerase II (Homo sapiens, UniProt P11388+Q02880); test: Concentration of compound at which inhibitory activity detected against DNA topoisomerase II; assay type: protein assay, Drosophila melanogaster
[2] = in vitro inhibitory activity against tubulin polymerization.; design: species or system Ovis aries
[3] = Water solubility of the compound; assay type: ADME; settings: for S: buffer; for solubility: water, read-out: S
Mus musculus [4] = test: compound was tested in vivo for inhibition of P388 murine leukemia cells after iv / ip administration.; assay type: functional
Outline: (§1)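 CDF1 mice over 18 g implanted iv with 10^6 P388 leukemia cells on day 0 and randomized. Single ip dose on day 1, chosen from 2.5, 10, 40 or 160 mg/kg. Survival and clinical signs followed daily; weights taken days 1, 4 and 8. T/C% is median survival of treated over control × 100; 125-175% is the minimum activity level.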

L1210 = test: In vitro cytotoxic activity against murine L1210 leukemia cells.; assay type: functional, cell-based, Mus musculus
Outline: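 Murine L1210 leukemia cells grown in RPMI 1640 with 10% heat-inactivated horse serum at 37 °C, 5% CO2, used within 40 passages (doubling time 8-10 h). Exponentially growing cells (1.5 × 10^5/well) exposed to a concentration range for 48 h, then counted electronically.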

Mus musculus [5] = test: percent T / C values ([…] / control) against P388 murine leukemia cells at 40 mg/kg dose; assay type: functional; outline: as §1
Mus musculus [6] = test: percent T / C values ([…] / control) against P388 murine leukemia cells at 160 mg/kg dose; assay type: functional; outline: as §1
Mus musculus [7] = test: compound was tested in vivo for inhibition of P388 murine leukemia cells after iv / ip administration at 40 mg/ kg; NA indicates inactive; assay type: functional, organism-based; design: dose 40 mg/ kg
Outline: (§2)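 P388 leukemia cells (10^6/mouse) implanted iv in CDF1 mice (>18 g) on day 0. After randomization, single ip dose on day 1 from the series 2.5, 10, 40, 160 mg/kg. Daily clinical checks and death recorded, weights on days 1, 4, 8. Activity scored as median survival treated/control ×100 (T/C, %), with 125–175% as minimum activity (NCI criteria).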

Mus musculus [8] = test: Compound was tested in vivo for inhibition of P388 murine leukemia cells after iv / ip administration at 40 mg/ kg; NA indicates inactive; assay type: functional, organism-based; design: dose 40 mg/ kg; outline: as §2
[9] = Water solubility of the compound; insoluble; assay type: ADME; settings: buffer
DNA topoisomerase II [10] = biological target: T1, DNA topoisomerase II; test: In vitro inhibitory activity against DNA topoisomerase II; assay type: protein assay, Drosophila melanogaster
[11] = Mus musculus, P388, read-out: ED50

Structure (SMILES): COc1cc([C@@H]2c3cc4c(cc3[C@@H](OC3CC(N)C5OC(C)OCC5O3)[C@H]3COC(=O)[C@H]23)OCO4)cc(OC)c1O (stereo in doubt; 27)
- EC50 (DNA topoisomerase II [1]): > 100000 nM
- IC50 [2]: > 50000 nM
- S [3]: 9 mg/mL
- ED50 (Mus musculus [4]): 1.7 mg/kg
- IC50 (L1210; l1210): 70 nM
- T/C max (Mus musculus [5]): 193%

Structure (SMILES): COc1cc([C@@H]2c3cc4c(cc3[C@@H](O[C@@H]3O[C@@H]5CO[C@@H](C)O[C@H]5[C@H](O)[C@H]3O)[C@H]3COC(=O)[C@H]23)OCO4)cc(OC)c1O [ETOPOSIDE]
- S [3]: 0.01 mg/mL
- ED50 (Mus musculus [4]; [11]): 5 mg/kg
- IC50 (L1210; Mus musculus, L1210): 200 nM
- T/C max (Mus musculus [6]): 242%

Structure (SMILES): COc1cc([C@@H]2c3cc4c(cc3[C@@H](OC3CC(N)C5OC(C)OCC5O3)[C@H]3COC(=O)[C@H]23)OCO4)cc(OC)c1O (stereo in doubt; 17)
- EC50 (DNA topoisomerase II [1]): > 100000 nM
- IC50 [2]: > 10000 nM
- solubility [3]: 11 mg/mL (≈ 19.2 mM)
- ED50 (Mus musculus [4]): 5 mg/kg
- IC50 (L1210; l1210): 230 nM
- T/C max (Mus musculus [6]): 300%

Structure (SMILES): COc1cc([C@@H]2c3cc4c(cc3[C@@H](OC3CC(N(C)C)C5OC(C)OCC5O3)[C@H]3COC(=O)[C@H]23)OCO4)cc(OC)c1O (stereo in doubt; 28)
- EC50 (DNA topoisomerase II [1]): > 100000 nM
- S [3]: 24 mg/mL
- ED50 (Mus musculus [4]): 1.7 mg/kg
- IC50 (L1210; l1210): 110 nM
- T/C max (Mus musculus [5]; 40 mg/kg): 243%

Structure (SMILES): COc1cc([C@@H]2c3cc4c(cc3[C@@H](OC3CC(N)C(O)C(C)O3)[C@H]3COC(=O)[C@H]23)OCO4)cc(OC)c1O (stereo partly specified)
- ED50 (Mus musculus [7]): inactive
- EC50 (DNA topoisomerase II [1]): 5600 nM
- IC50 [2]: > 10000 nM
- solubility [3]: 13 mg/mL (≈ 24.5 mM)
- IC50 (L1210; Mus musculus, L1210): 12000 nM

Structure (SMILES): COc1cc([C@@H]2c3cc4c(cc3[C@@H](OC3CC(N5CCOCC5)C5OC(C)OCC5O3)[C@H]3COC(=O)[C@H]23)OCO4)cc(OC)c1O (stereo partly specified)
- EC50 (DNA topoisomerase II [1]): > 1000 nM
- IC50 (L1210; Mus musculus, L1210): > 1000 nM
- ED50 (Mus musculus [8]): inactive
- S [9]: Insoluble

Structure (SMILES): COc1cc([C@@H]2c3cc4c(cc3[C@@H](OC3CC(NCCN)C5OC(C)OCC5O3)[C@H]3COC(=O)[C@H]23)OCO4)cc(OC)c1O (stereo partly specified)
- ED50 (Mus musculus [7]): inactive
- EC50 (DNA topoisomerase II [1]): > 100000 nM
- IC50 [2]: > 10000 nM
- solubility [3]: 40 mg/mL (≈ 65.1 mM)
- IC50 (L1210; Mus musculus, L1210): 1700 nM

Structure (SMILES): COc1cc([C@@H]2c3cc4c(cc3[C@H](O)[C@H]3COC(=O)[C@H]23)OCO4)cc(OC)c1OC [PODOFILOX]
- IC50 [2]: 3000 nM

Structure (SMILES): COc1cc([C@@H]2c3cc4c(cc3[C@@H](OC3CC(N(C)C)C5OC(C)OCC5O3)[C@H]3COC(=O)[C@H]23)OCO4)cc(OC)c1O (stereo in doubt; 29)
- EC50 (DNA topoisomerase II [1]): > 100000 nM
- IC50 [2]: > 50000 nM
- solubility [3]: 26 mg/mL (≈ 43.4 mM)
- ED50 (Mus musculus [4]): 5 mg/kg
- IC50 (L1210; Mus musculus, L1210): 90 nM
- T/C max (Mus musculus [5]; 40 mg/kg): 257%

Structure (SMILES): COc1cc([C@@H]2c3cc4c(cc3[C@@H](OC3CC(N)C(O)C(CN)O3)[C@H]3COC(=O)[C@H]23)OCO4)cc(OC)c1O (stereo partly specified)
- ED50 (Mus musculus [7]): inactive
- EC50 (DNA topoisomerase II [1]): > 100000 nM
- IC50 [2]: 11000 nM
- solubility [3]: 42 mg/mL (≈ 77.1 mM)
- IC50 (L1210; Mus musculus, L1210): 210 nM

Structure (SMILES): COc1cc([C@@H]2c3cc4c(cc3CC3COC(=O)[C@@H]32)OCO4)cc(OC)c1O (stereo partly specified)
- IC50 [2]: 13000 nM

Structure (SMILES): COc1cc([C@@H]2c3cc4c(cc3[C@@H](OC3CC(NCC#N)C5OC(C)OCC5O3)[C@H]3COC(=O)[C@H]23)OCO4)cc(OC)c1O (stereo partly specified)
- EC50 (DNA topoisomerase II [1]): > 1000 nM
- IC50 [2]: > 100000 nM
- ED50 (Mus musculus [4]; [11]): 20 mg/kg
- IC50 (L1210; Mus musculus, L1210): 2000 nM
- T/C max (Mus musculus [6]): 186%
- S [9]: Insoluble

Structure (SMILES): COc1cc([C@@H]2c3cc4c(cc3[C@@H](O[C@@H]3CC(N)C5OC(C)OCC5O3)[C@H]3COC(=O)[C@H]23)OCO4)cc(OC)c1O (stereo partly specified)
- ED50 (Mus musculus [7]): inactive
- EC50 (DNA topoisomerase II [1]): > 100000 nM
- IC50 [2]: > 50000 nM
- solubility [3]: 10 mg/mL (≈ 17.5 mM)
- IC50 (L1210; Mus musculus, L1210): 1300 nM

- EC50 (DNA topoisomerase II [10]): 56000 nM
- solubility [3]: 15 mg/mL (≈ 24.4 mM)
Structure (SMILES): COc1cc([C@@H]2c3cc4c(cc3C(OC3OC5COC(C)OC5C(O)C3N(C)C)C3COC(=O)[C@@H]32)OCO4)cc(OC)c1O (stereo partly specified)

From ChEMBL document CHEMBL1131312 (J Med Chem, 1998)
